ChEMBL document CHEMBL4334469, “Integrated Synthetic, Biophysical, and Computational Investigations of Covalent Inhibitors of Prolyl Oligopeptidase and Fibroblast Activation Protein α” (J Med Chem, 2019)
The source made the active and inactive calls. The rule behind the calls is not given here. Peptide text beside a SMILES is read from it. * marks the point of attachment. Cbz = O=C(OCc1ccccc1)*

Legend:
[1] = biological target: Prolyl endopeptidase FAP (Homo sapiens) (UniProt Q12884); test: Inhibition of human recombinant FAP at 100 uM using fluorogenic DPP substrate1 relative to control
[2] = Drug metabolism in buffer assessed as formation of [(2R)-1-(2-benzyl-3-oxo-isoindoline-4-carbonyl)pyrrolidin-2-yl]boronic acid after 10 mins by LC-MS analysis
Method in brief: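 Boronic ester hydrolysis was followed by LC-MS (UHPLC-QTOF, positive ESI). Ester from a 100 mM DMSO stock was diluted 1:10 into buffer in a capped autosampler vial. Aliquots were taken at 5 min intervals and loop-injected in 1:1 water/acetonitrile with 0.1% formic acid. The boronic ester remaining was tracked over time.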

Prolyl endopeptidase = biological target: T1, Prolyl endopeptidase (Homo sapiens, UniProt P48147); test: (§1) Inhibition of recombinant human POP pre-incubated for 30 mins before addition of ZGP-pNA substrate by absorbance assay
T1 sequence (P48147 whole entry): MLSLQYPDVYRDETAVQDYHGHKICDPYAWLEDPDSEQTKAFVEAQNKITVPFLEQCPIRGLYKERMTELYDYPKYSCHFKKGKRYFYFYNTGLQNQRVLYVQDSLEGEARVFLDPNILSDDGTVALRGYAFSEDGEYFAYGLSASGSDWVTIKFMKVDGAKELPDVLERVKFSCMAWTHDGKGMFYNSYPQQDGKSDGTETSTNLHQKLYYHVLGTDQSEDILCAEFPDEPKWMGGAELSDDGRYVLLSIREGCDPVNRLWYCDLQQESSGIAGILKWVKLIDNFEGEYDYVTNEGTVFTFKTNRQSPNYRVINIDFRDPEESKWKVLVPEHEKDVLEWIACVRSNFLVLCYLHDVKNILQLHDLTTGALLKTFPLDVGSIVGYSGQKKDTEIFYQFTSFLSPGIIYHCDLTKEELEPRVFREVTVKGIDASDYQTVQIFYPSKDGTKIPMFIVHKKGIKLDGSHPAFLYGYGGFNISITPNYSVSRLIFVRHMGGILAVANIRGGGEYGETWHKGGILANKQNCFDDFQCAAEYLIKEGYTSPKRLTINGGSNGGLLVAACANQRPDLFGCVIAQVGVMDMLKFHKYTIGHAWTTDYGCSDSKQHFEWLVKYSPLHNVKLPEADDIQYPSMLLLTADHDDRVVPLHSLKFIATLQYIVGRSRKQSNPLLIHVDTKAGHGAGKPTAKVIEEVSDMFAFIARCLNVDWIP

[3] = biological target: Prolyl endopeptidase FAP (Homo sapiens) (UniProt Q12884); test: Inhibition of human recombinant FAP at 10 uM using fluorogenic DPP substrate1 relative to control
[4] = biological target: T2, Prolyl endopeptidase (Homo sapiens) (UniProt P48147); test: as §1
T2 sequence (whole entry): T1 sequence (P48147 whole entry)

Prolyl endopeptidase FAP = biological target: T3, Prolyl endopeptidase FAP (Homo sapiens, UniProt Q12884); test: Inhibition of FAP (unknown origin)
T3 sequence (Q12884 whole entry): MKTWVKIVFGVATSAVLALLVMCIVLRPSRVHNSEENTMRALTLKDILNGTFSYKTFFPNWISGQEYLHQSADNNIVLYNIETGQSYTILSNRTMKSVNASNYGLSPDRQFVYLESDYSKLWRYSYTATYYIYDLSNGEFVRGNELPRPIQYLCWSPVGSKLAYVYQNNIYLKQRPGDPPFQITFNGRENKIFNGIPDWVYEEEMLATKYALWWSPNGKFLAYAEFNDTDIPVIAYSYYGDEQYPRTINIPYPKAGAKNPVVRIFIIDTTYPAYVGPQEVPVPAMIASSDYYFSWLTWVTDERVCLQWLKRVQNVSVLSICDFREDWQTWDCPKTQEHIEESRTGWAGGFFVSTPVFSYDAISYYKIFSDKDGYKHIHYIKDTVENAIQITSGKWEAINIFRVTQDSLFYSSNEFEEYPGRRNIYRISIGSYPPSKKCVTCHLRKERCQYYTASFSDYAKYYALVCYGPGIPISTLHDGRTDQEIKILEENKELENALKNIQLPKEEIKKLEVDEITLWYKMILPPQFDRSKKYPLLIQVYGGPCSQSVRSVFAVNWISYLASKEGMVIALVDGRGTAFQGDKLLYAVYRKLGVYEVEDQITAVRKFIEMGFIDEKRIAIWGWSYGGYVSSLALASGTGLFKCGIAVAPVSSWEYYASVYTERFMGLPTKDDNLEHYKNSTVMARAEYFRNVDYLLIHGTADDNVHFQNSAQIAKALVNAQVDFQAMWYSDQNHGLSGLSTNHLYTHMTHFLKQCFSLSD

Work on `N#C[C@@H]1CCCN1C(=O)c1cccc2c1C(=O)N(Cc1ccccc1)C2` yielded an inhibition [1] of 20%.
In the case of `CC1(C)[C@H]2C[C@@H]3OB([C@@H]4CCCN4C(=O)c4cccc5c4C(=O)N(Cc4ccccc4)C5)O[C@]3(C)[C@@H]1C2`, the inhibition [1] is reported as < 5% and the Drug metabolism [2] is reported as 90%.
With `N#C[C@@H]1C[C@H](F)CN1C(=O)c1cccc2c1C(=O)N(Cc1ccccc1)C2` the Ki (Prolyl endopeptidase) was 0.17 µM and the inhibition [1] was < 5%.
With `O=C[C@@H]1CCCN1C(=O)c1cccc2c1C(=O)N(Cc1ccccc1)C2` the inhibition [1] was 80% and the inhibition [3] was 11%.
In the case of `N#C[C@@H]1C[C@@H](F)CN1C(=O)c1cccc2c1C(=O)N(Cc1ccccc1)C2`, the Ki (Prolyl endopeptidase) is reported as > 100 µM and the inhibition [1] is reported as < 5%.
In the case of `O=C(c1cccc2c1C(=O)N(Cc1ccccc1)C2)N1CC[C@@H](F)C1`, the inhibition [1] is reported as < 5%.
With `O=C(c1cccc2c1C(=O)N(Cc1ccccc1)C2)N1CC[C@H](F)C1` the inhibition [1] was < 5%.
With `CC1(C)[C@@H]2C[C@@H](O)[C@@](C)(O)[C@H]1C2` the inhibition [4] was “inactive”.
With `N#C[C@@H]1CC(F)(F)CN1C(=O)c1cccc2c1C(=O)N(Cc1ccccc1)C2` the Ki (Prolyl endopeptidase) was 3.3 µM and the inhibition [1] was < 5%.
In the case of `O=C(c1cccc2c1C(=O)N(Cc1ccccc1)C2)N1CCCC1`, the inhibition [1] is reported as < 5%.
For `CC(C)[C@H](NC(=O)c1ccncc1)C(=O)N1CCC[C@H]1B(O)O`, the IC50 (Prolyl endopeptidase FAP) was > 100 µM.
For `O=C[C@@H]1CCCN1C(=O)[C@@H]1CCCN1C(=O)OCc1ccccc1` (Cbz-Pro-Pro-aldehyde), the inhibition [1] was < 5%.
